From PubChem BioAssay
Inconclusive results are not listed. Active and inactive are the calls of the source.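 The calls were made as follows, unless noted: active = inhibition over a set limit, the all-compound mean plus 3 SD, in both replicate runs; inconclusive = over that limit in just one replicate run; inactive = at or under that limit in both runs.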

Key:
[1] = S. cerevisiae growth inhibition in permissive medium (OD615), pilot counter-assay for S. cerevisiae lifespan shortening project, permissive growth control (AID 705;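 active = growth inhibition above 25% in both replicates, a cutoff set 3 SD above the mean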); details: OD615, 24 h, at 10 µM, active compounds read high
Summary of the method: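 System – S. cerevisiae with engineered DeaD lifespan system · Buffer or medium – SC raffinose/galactose permissive medium · Schedule – cells pre-grown 4 h, then 24 h compound exposure, 30 °C humidified · Technique – culture turbidity as optical density at 615 nm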

[2] = S. cerevisiae growth inhibition in restrictive medium, OD615, pilot screen, restrictive growth control, yeast lifespan reduction project (AID 706;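 active = growth inhibition above a set limit, 3 SD over mean compound inhibition, in both replicates, cut at about 43% in these data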;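 also: modified DeaD lifespan yeast strain shifted to restrictive glucose medium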); details: OD615, 48 h, at 10 µM, active compounds read high
Summary of the method: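 Material: engineered S. cerevisiae DeaD strain / Medium: glucose-based CSMM-D restrictive medium / Compound: single dose of 10 µM compound final, 0.25% DMSO / Timing: 4 h pre-incubation, 48 h exposure at 30 °C / Technique: OD615 absorbance reading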

[3] = doxorubicin toxicity protection in MRP-1 cells – H69AR cells, CellTiter-Glo, duplicate, MRP-1 activator project, pilot screen (AID 807;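 active = viability increase at or above a cutoff of the median across tested compounds plus 3 SD, cut at about 8.5% in these data, passing the limit was not always enough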;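 also: compound pretreatment 18-22 h then 72 h combined with doxorubicin; 0% = doxorubicin alone and 100% = vehicle without doxorubicin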); details: H69AR viability with doxorubicin, CellTiter-Glo luminescence; at 10 µM; active compounds read high
[4] = viability of HCT116 without oncogenic beta-catenin – human colon tumor cells, pilot screen (AID 823;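 active = cell viability at or below a set limit in both duplicate runs, the limit being the all-compound median minus 4 SD, cut at about 23% in these data, passing the limit was not always enough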;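 also: 0% = wells killed by 20 µM Hyamine and 100% = untreated DMSO cell wells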); details: HCT116 beta-catenin knockout viability, CellTiter-Glo, 60 h; at 10 µM; active compounds read low
[5] = viability of PTEN-null HCT116 cells – cell-based, HCT116 clonal line, CellTiter-Glo, pilot screen (AID 824;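 active = viability at or below 27.92% in each of two runs, the all-compound median minus 4 SD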;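 also: 0% = 20 µM Hyamine control and 100% = vehicle cell control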); details: HCT116 PTEN-deleted viability, 60 h, at 10 µM, active compounds read low
[6] = RAM pathway blockade in budding yeast – dse1pr::URA3 reporter, 5-FOA selection, pilot screen (AID 869);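 also: 0% = DMSO wells with no growth and 100% = 10 µM 1-NA-PP1 with full growth; RAM network block rescues cells from 5-FOA so hits raise OD615 growth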; details: S. cerevisiae dse1pr::URA3 5-FOA growth, OD615, 2 d; at 10 µM; active compounds read high; strain carries analog-sensitive mutant Cbk1 kinase
[7] = RAM signaling pathway blockade in yeast – S. cerevisiae, Pdr1DBD-CYC8 efflux-inhibited sensitized strain, primary screen (AID 1298;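 active = RAM network inhibition above 8.4% in each of two replicates, 3 SD over the compound average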;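 also: 0% = DMSO untreated cells without growth and 100% = 10 µM 1-NA-PP1 full growth; higher means more yeast growth rescued from 5-FOA killing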); details: S. cerevisiae cbk1-as DSE1-URA3 strain, 5-FOA growth OD615, 2 d; at 50 µM; active compounds read high

O=C(CN(Cc1ccc(F)cc1)S(=O)(=O)c1ccccc1)N1CCCCC1
inactive: growth inhibition [1] -9.46% | growth inhibition [2] -3.51% | viability increase [3] -2.51% | viability [4] 97.3% | viability [5] 89.8% | inhibition [6] 0.975% | RAM network inhibition [7] 4.25%

O=C1Nc2ccccc2C(O)(C(=O)NCc2ccc3c(c2)OCO3)N1c1ccccc1 (configuration not stated)
inactive: growth inhibition [1] -2.08% | growth inhibition [2] -15.5% | viability increase [3] -3.17% | viability [4] 91.7% | viability [5] 92.5% | inhibition [6] 0.54% | RAM network inhibition [7] 0.05%

Cc1c(C)n(CC(O)CN2CCCCCC2)c2ccccc12 (configuration not stated)
inactive: growth inhibition [1] -14.9% | growth inhibition [2] -19.6% | viability increase [3] -4.25% | viability [4] 79.6% | viability [5] 81% | inhibition [6] 2.44% | RAM network inhibition [7] 1.09%

O=C(CCNS(=O)(=O)c1cccc2nonc12)NCc1cccs1
inactive: growth inhibition [1] -0.555% | growth inhibition [2] -14.2% | viability increase [3] -1.88% | viability [4] 96.3% | viability [5] 89.1% | inhibition [6] 2.46% | RAM network inhibition [7] 1.92%

CCOc1ccc(NS(=O)(=O)c2ccc3[nH]c(=O)oc3c2)cc1
inactive: growth inhibition [1] -11.6% | growth inhibition [2] -10.5% | viability increase [3] 1.01% | viability [4] 101% | viability [5] 92.6% | inhibition [6] 3.46% | RAM network inhibition [7] 4.48%

CSc1ccccc1NC(=O)c1onc(C)c1Cl
inactive: growth inhibition [1] -5.06% | growth inhibition [2] 10.3% | viability increase [3] -1.83% | viability [4] 95.6% | viability [5] 93.2% | inhibition [6] 1.33% | RAM network inhibition [7] 1.54%

CCc1c(C)sc(NC(=O)c2cc(C3CC3)on2)c1C#N
inactive: growth inhibition [1] -7.33% | growth inhibition [2] 15% | viability increase [3] 1.11% | viability [4] 99% | viability [5] 102% | inhibition [6] 3.36% | RAM network inhibition [7] -0.84%

O=C(COC(=O)c1ccco1)Nc1ccc(Br)cc1
inactive: growth inhibition [1] -15.4% | growth inhibition [2] -14.3% | viability increase [3] -1.81% | viability [4] 93.5% | viability [5] 99.3% | inhibition [6] 1.45% | RAM network inhibition [7] 2.21%

CCCc1cc(=O)[nH]c(SCC(=O)N2CCN(S(=O)(=O)c3ccc(C)cc3)C2)n1
inactive: growth inhibition [1] -4.67% | growth inhibition [2] -21.2% | viability increase [3] -1.75% | viability [4] 98.8% | viability [5] 85.6% | inhibition [6] 2.64% | RAM network inhibition [7] 3.8%

O=C(Nc1sc2c(c1C(=O)O)CCCC2)c1cccs1
inactive: growth inhibition [1] 5.62% | growth inhibition [2] 15.9% | viability increase [3] -1.03% | viability [4] 79.5% | viability [5] 57% | inhibition [6] -1.22% | RAM network inhibition [7] -2.15%

CC(NC(=O)c1ccc2c(c1)OCO2)C1CCCO1 (configuration not stated)
inactive: growth inhibition [1] -3.77% | growth inhibition [2] 7.33% | viability increase [3] -0.15% | viability [4] 96.8% | viability [5] 94.5% | inhibition [6] 1.44% | RAM network inhibition [7] -0.53%

Cc1sc2nc(SCC(=O)N(CCO)CCO)n(C3CCCCC3)c(=O)c2c1C
inactive: growth inhibition [1] -10.3% | growth inhibition [2] 0.44% | viability increase [3] -2.54% | viability [4] 99% | viability [5] 104% | inhibition [6] 2.33% | RAM network inhibition [7] 10.7%

Cc1ccc(C(=O)NCCCC(=O)O)o1
inactive: growth inhibition [1] -6.95% | growth inhibition [2] -1.79% | viability increase [3] -2.22% | viability [4] 97.4% | viability [5] 96.9% | inhibition [6] 0.1% | RAM network inhibition [7] 5.07%

CCn1c(SCC(=O)Nc2cccc(F)c2)nc2c(c1=O)SC(C)C2 (configuration not stated)
inactive: growth inhibition [1] -11.8% | growth inhibition [2] -1.47% | viability increase [3] -0.53% | viability [4] 94.8% | viability [5] 86.8% | inhibition [6] 1.57% | RAM network inhibition [7] 4.64%

COc1ccccc1C(=O)N(Cc1nc(-c2ccc(Cl)cc2)no1)C(C)C
inactive: growth inhibition [1] -17.9% | growth inhibition [2] -20.1% | viability increase [3] 1.78% | viability [4] 69% | viability [5] 71.3% | inhibition [6] 0.605% | RAM network inhibition [7] 6.95%

Cc1cc(Nc2cccc(C)c2C)n2ncnc2n1
inactive: growth inhibition [1] -5.19% | growth inhibition [2] -1.32% | viability increase [3] -0.81% | viability [4] 95.1% | viability [5] 94.3% | inhibition [6] -0.155% | RAM network inhibition [7] -1.31%

CCC(=O)N1C(C(=O)N2CCCC2)CSC1c1ccc(OC)cc1 (configuration not stated)
inactive: growth inhibition [1] -12.1% | growth inhibition [2] -12.3% | viability increase [3] -3.3% | viability [4] 96% | viability [5] 97.5% | inhibition [6] -0.035% | RAM network inhibition [7] 0.53%

CCOC(=O)C1CCN(C(=O)C2CCN(S(=O)(=O)c3cccc4cccnc34)CC2)CC1
inactive: growth inhibition [1] 4.06% | growth inhibition [2] 3.42% | viability increase [3] -1.75% | viability [4] 102% | viability [5] 97.6% | inhibition [6] 0.585% | RAM network inhibition [7] 1.1%

CCOc1ccc(C2c3c(oc4cc(C)c(C)cc4c3=O)C(=O)N2CCCN(C)C)cc1OC (configuration not stated)
inactive: growth inhibition [1] -3.33% | growth inhibition [2] -1.7% | viability increase [3] -1.6% | viability [4] 108% | viability [5] 98% | inhibition [6] -0.13% | RAM network inhibition [7] -0.66%

Oc1cc(Cc2ccccc2)cnc1CN1CCOCC1
inactive: growth inhibition [1] 1.49% | growth inhibition [2] 2.83% | viability increase [3] -0.73% | viability [4] 96.8% | viability [5] 87.3% | inhibition [6] 0.81% | RAM network inhibition [7] 1.51%

O=C(NC1CCCc2ccccc21)C1CCC(CNc2c(N3CCOCC3)c(=O)c2=O)CC1 (configuration not stated)
inactive: growth inhibition [1] -6.7% | growth inhibition [2] 7.02% | viability increase [3] -0.75% | viability [4] 105% | viability [5] 107% | inhibition [6] 1.08% | RAM network inhibition [7] 1.43%

COc1ccc(S(=O)(=O)N2CCC(C(=O)N3CCc4ccccc4C3)CC2)cc1
inactive: growth inhibition [1] 11.1% | growth inhibition [2] -10.1% | viability increase [3] -5.43% | viability [4] 93.5% | viability [5] 85% | inhibition [6] 0.13% | RAM network inhibition [7] 2.53%

COC(=O)C1Sc2[nH]c(=O)sc2C(c2ccc(Cl)cc2)C1C(=O)OC (configuration not stated)
inactive: growth inhibition [1] -14.8% | growth inhibition [2] -14.8% | viability increase [3] -5.67% | viability [4] 91.3% | viability [5] 88.7% | inhibition [6] 4.36% | RAM network inhibition [7] 2.45%

CCOc1ccc(C2CC(c3cccc(OC)c3)n3nc(N)nc3N2)cc1 (configuration not stated)
inactive: growth inhibition [1] 0.02% | growth inhibition [2] 5.62% | viability increase [3] 0.88% | viability [4] 109% | viability [5] 92.3% | inhibition [6] 0.875% | RAM network inhibition [7] 4.58%

Cc1ccc2oc(=O)c3cnn(CC(=O)NC4CCC(C)CC4)c3c2c1 (configuration not stated)
inactive: growth inhibition [1] -14.1% | growth inhibition [2] -15.1% | viability increase [3] 0.16% | viability [4] 94.4% | viability [5] 86% | inhibition [6] 1.02% | RAM network inhibition [7] 2.93%

Cn1c(=O)[nH]c(=O)c2c1nc(CN1CCN(c3cccc(Cl)c3)CC1)n2Cc1ccccc1Cl
inactive: growth inhibition [1] -9.22% | growth inhibition [2] -6.86% | viability increase [3] -6.82% | viability [4] 41.1% | viability [5] 32.9% | inhibition [6] 1.39% | RAM network inhibition [7] 4.08%

Cc1cccc(-c2nc(CS(=O)CC(=O)NC3CCCC3)c(C)o2)c1 (configuration not stated)
inactive: growth inhibition [1] 6.19% | growth inhibition [2] 1.96% | viability increase [3] -3.32% | viability [4] 94.5% | viability [5] 91.7% | inhibition [6] 3.42% | RAM network inhibition [7] 4.67%

CN(CCO)c1ncnc2nc[nH]c12
inactive: growth inhibition [1] -10.4% | growth inhibition [2] -7.77% | viability increase [3] 0.3% | viability [4] 104% | viability [5] 93.2% | inhibition [6] 1.36% | RAM network inhibition [7] 1.71%

COc1ccc(OC)c2[nH]c(=O)c(CCNC(=O)C(C)(C)C)cc12
inactive: growth inhibition [1] -5.16% | growth inhibition [2] -4.56% | viability increase [3] 1.19% | viability [4] 105% | viability [5] 102% | inhibition [6] 0.23% | RAM network inhibition [7] 0.89%

S=c1sc2c(N3CCOCC3)ncnc2n1-c1ccccc1
inactive: growth inhibition [1] -11.6% | growth inhibition [2] 8.65% | viability increase [3] -3.12% | viability [4] 102% | viability [5] 94.9% | inhibition [6] 1.64% | RAM network inhibition [7] 4.8%

Cn1nc(-c2ccc(Cl)cc2)c2cc(C(=O)NCCCN3CCCC3)sc21
active: viability [4] 2.27% | viability [5] 1.95%
inactive: growth inhibition [1] -5.71% | growth inhibition [2] 4.49% | viability increase [3] -8.31% | inhibition [6] 1.23% | RAM network inhibition [7] 0.73%

CCOC(=O)c1ccc(CSc2n[nH]c(C)n2)o1
inactive: growth inhibition [1] -3.09% | growth inhibition [2] -7.67% | viability increase [3] -2.58% | viability [4] 97.7% | viability [5] 96.7% | inhibition [6] -1.18% | RAM network inhibition [7] 1.95%

CCCCn1c(CNC(=O)CC)nc2ccccc21
inactive: growth inhibition [1] -4.54% | growth inhibition [2] -9.44% | viability increase [3] -2.1% | viability [4] 103% | viability [5] 102% | inhibition [6] 0.825% | RAM network inhibition [7] 1.89%

O=C(CSc1nccn1-c1ccc(Cl)cc1)NCc1ccc2c(c1)OCO2
inactive: growth inhibition [1] -14.6% | growth inhibition [2] -8.19% | viability increase [3] -0.8% | viability [4] 96.3% | viability [5] 89.5% | inhibition [6] 1.3% | RAM network inhibition [7] 2.26%

COC(=O)c1ccc(Cl)c(NC(=O)NC2CCCCC2)c1
inactive: growth inhibition [1] -15.1% | growth inhibition [2] -5.54% | viability increase [3] -1.61% | viability [4] 96.3% | viability [5] 93% | inhibition [6] 2.23% | RAM network inhibition [7] 6.1%

COc1ccccc1N1CCN(C(=O)CCCC2=NS(=O)(=O)c3ccccc3N2)CC1
inactive: growth inhibition [1] 0.08% | growth inhibition [2] -12.7% | viability increase [3] -4.95% | viability [4] 97.3% | viability [5] 92.4% | inhibition [6] 1.4% | RAM network inhibition [7] -0.58%
